Data reported in ChEMBL document CHEMBL2150909, “Imidazo[1,2-a]pyridines: orally active positive allosteric modulators of the metabotropic glutamate 2 receptor” (J Med Chem, 2012).
pEC50: −log10 of the molar value.

How the values were obtained:
[1] = biological target: T1, Metabotropic glutamate receptor 2 (Homo sapiens, UniProt Q14416); assay: Agonist activity at human mGlu 2 expressed in CHO cells assessed as [35S]GTPgammaS binding by liquid scintillation analysis; format: functional, cell-based
Method in brief: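 Membranes from butyrate-stimulated (5 mM, 24 h) CHO cells expressing human mGlu2. Preincubated 30 min at 30 °C in HEPES pH 7.4 with NaCl, MgCl2, 50 μM GDP and saponin; modulator 0.3 nM–50 μM, no added glutamate. [35S]GTPγS 0.1 nM final, 30 min at 30 °C, filtered, scintillation counted. Nonspecific binding defined with cold GTP; 11 concentrations in duplicate, ≥3 curves.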
Target sequence in this assay (Q14416 whole entry): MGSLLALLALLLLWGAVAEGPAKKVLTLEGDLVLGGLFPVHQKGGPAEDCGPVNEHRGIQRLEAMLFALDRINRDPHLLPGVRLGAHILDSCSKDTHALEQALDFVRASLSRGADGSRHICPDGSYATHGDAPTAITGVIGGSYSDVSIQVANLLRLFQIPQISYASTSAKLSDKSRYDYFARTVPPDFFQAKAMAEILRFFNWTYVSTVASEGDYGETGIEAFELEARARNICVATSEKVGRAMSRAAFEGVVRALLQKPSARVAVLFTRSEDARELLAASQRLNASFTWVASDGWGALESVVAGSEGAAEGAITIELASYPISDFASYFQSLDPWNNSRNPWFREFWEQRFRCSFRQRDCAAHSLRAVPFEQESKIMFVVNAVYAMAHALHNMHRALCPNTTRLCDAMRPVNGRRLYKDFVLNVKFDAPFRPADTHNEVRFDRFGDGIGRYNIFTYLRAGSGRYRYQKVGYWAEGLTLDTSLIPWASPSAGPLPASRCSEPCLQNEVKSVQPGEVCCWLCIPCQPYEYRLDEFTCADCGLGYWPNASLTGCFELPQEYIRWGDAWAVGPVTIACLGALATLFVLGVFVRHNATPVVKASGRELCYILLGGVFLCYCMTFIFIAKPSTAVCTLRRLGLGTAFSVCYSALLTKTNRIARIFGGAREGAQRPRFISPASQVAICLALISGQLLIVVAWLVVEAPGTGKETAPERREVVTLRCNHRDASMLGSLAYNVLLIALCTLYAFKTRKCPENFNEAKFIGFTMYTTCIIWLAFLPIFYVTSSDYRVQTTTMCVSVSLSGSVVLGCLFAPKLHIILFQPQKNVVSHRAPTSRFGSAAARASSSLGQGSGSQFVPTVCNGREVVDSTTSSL

[2] = biological target: T1, Metabotropic glutamate receptor 2; assay: Agonist activity at human mGlu 2 expressed in CHO cells by PAM assay relative to glutamate; format: functional, cell-based
Method in brief: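 The assay measured [35S]GTPγS binding to membranes from CHO cells expressing human mGluR2. Cells were butyrate-stimulated (5 mM, 24 h) before membranes were prepared. Membranes were preincubated for 30 min at 30 °C in HEPES pH 7.4 buffer (NaCl, MgCl2, 50 μM GDP) with compound (0.3 nM–50 μM, 11 concentrations) plus EC25 glutamate. [35S]GTPγS (0.1 nM final) was then added for 30 min at 30 °C. Bound label was collected by filtration and counted. Runs were done at least in triplicate with duplicate points, and a four-parameter logistic fit gave the values.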
Target sequence in this assay (Q14416 19-872 limits assumed): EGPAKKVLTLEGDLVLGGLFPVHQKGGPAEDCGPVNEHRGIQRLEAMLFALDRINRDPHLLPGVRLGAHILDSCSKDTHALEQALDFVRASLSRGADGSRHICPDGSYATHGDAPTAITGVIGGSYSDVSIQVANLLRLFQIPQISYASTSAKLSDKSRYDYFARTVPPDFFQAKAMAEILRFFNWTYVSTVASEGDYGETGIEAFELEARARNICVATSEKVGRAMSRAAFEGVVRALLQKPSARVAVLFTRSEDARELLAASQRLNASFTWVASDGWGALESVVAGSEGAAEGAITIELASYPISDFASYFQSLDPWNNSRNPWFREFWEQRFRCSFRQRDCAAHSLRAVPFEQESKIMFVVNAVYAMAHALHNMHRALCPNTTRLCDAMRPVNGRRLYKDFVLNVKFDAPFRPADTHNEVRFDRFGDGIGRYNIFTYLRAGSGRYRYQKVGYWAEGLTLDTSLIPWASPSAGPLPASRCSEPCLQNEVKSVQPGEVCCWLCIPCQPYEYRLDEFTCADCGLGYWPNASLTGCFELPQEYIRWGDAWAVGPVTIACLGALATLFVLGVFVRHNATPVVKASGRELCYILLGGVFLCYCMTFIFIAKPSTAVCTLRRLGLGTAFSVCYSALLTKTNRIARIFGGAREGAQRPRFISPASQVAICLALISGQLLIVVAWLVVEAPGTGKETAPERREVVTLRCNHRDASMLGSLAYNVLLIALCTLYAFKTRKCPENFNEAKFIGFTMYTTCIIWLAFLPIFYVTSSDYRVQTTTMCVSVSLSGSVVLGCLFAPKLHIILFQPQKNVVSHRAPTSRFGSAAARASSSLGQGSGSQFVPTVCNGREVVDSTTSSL

[3] = Metabolic stability of human liver microsomes assessed as compound metabolized at 5 uM after 15 mins; format: ADME, Microsome; settings: read-out: Drug metabolism
Method in brief: (§1)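 Test compound at 5 μM incubated 15 min with rat or human liver microsomes; read-out is percent of compound metabolized.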

[4] = Metabolic stability of Sprague-Dawley rat liver microsomes assessed as compound metabolized at 5 uM after 15 mins; format: ADME, Microsome; settings: read-out: Drug metabolism; method in brief: as §1
[5] = Drug uptake in Sprague-Dawley rat brain at 10 mg/kg, sc after 1 hr; format: ADME, organism-based; design: dose 10 mg/kg, route subcutaneous; settings: read-out: Drug uptake
Method in brief: (§2)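 Brain exposure in male Sprague-Dawley rats after a 10 mg/kg subcutaneous dose, vehicle 20% HP-β-CD at pH 4. Brain level measured in ng/g alongside plasma in ng/mL; geometric mean of at least two runs ± SEM.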

[6] = Drug uptake in Sprague-Dawley rat brain at 10 mg/kg, sc after 2 hrs; format: ADME, organism-based; design: dose 10 mg/kg, route subcutaneous; settings: read-out: Drug uptake; method in brief: as §2
[7] = Drug uptake in Sprague-Dawley rat brain at 10 mg/kg, sc after 4 hrs; format: ADME, organism-based; design: dose 10 mg/kg, route subcutaneous; settings: read-out: Drug uptake; method in brief: as §2
[8] = Plasma concentration in Sprague-Dawley rat at 10 mg/kg, sc after 1 hr; format: ADME, organism-based; design: dose 10 mg/kg, route subcutaneous
Method in brief: (§3)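 Male Sprague−Dawley rats given 10 mg/kg subcutaneously, vehicle 20% HP-β-CD at pH 4. Plasma (ng/mL) and brain (ng/g) drug levels determined at the listed post-dose time; B/P ratio derived from them. Values are geometric means of at least two runs ± SEM.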

[9] = Plasma concentration in Sprague-Dawley rat at 10 mg/kg, sc after 2 hrs; format: ADME, organism-based; design: dose 10 mg/kg, route subcutaneous; method in brief: as §3
[10] = Plasma concentration in Sprague-Dawley rat at 10 mg/kg, sc after 4 hrs; format: ADME, organism-based; design: dose 10 mg/kg, route subcutaneous; method in brief: as §3
[11] = Ratio of drug level in brain to plasma of Sprague-Dawley rat at 10 mg/kg, sc after 1 hr; format: ADME, organism-based; design: dose 10 mg/kg, route subcutaneous; settings: read-out: BPR; method in brief: as §3
[12] = Ratio of drug level in brain to plasma of Sprague-Dawley rat at 10 mg/kg, sc after 2 hrs; format: ADME, organism-based; design: dose 10 mg/kg, route subcutaneous; settings: read-out: BPR; method in brief: as §3
[13] = Ratio of drug level in brain to plasma of Sprague-Dawley rat at 10 mg/kg, sc after 4 hrs; format: ADME, organism-based; design: dose 10 mg/kg, route subcutaneous; settings: brain and plasma, read-out: BPR; method in brief: as §3

Row | SMILES | pEC50 [1] | Emax [2] [%] | metabolised at 0.25 h, 5 µM [3] [%] | metabolised at 0.25 h, 5 µM [4] [%] | further results
1 | O[C@H]1CC[C@H](Nc2ccc(-c3ccn4c(CC(F)(F)F)cnc4c3Cl)cc2Cl)CC1 | 6.82 | 293 | 16 | 15 | concentration at 1 h [5]: 1000 ng/g; concentration at 2 h [6]: 1220 ng/g; concentration at 4 h [7]: 485 ng/g; concentration at 1 h [8]: 2140 ng/mL; concentration at 2 h [9]: 1280 ng/mL; concentration at 4 h [10]: 708 ng/mL; Kp at 1 h [11]: 0.5; Kp at 2 h [12]: 1; Kp at 4 h [13]: 0.7
2 | FC(F)(F)Cc1cnc2c(Cl)c(-c3cc(Cl)c4c(ccn4CC4CC4)c3)ccn12 | – | 193 | 1 | 70 | –
3 | N#Cc1c(-c2ccc(N3CCOCC3)c(Cl)c2)ccn2c(CC(F)(F)F)cnc12 | – | 167 | – | – | –

Now from value to compound, other results behind:

Row | pEC50 [1] | Emax [2] [%] | metabolised at 0.25 h, 5 µM [3] [%] | metabolised at 0.25 h, 5 µM [4] [%] | SMILES | further results
4 | 6.92 | 184 | 51 | 62 | Cn1ccc2cc(-c3ccn4c(CC(F)(F)F)cnc4c3C#N)cc(Cl)c21 | –
5 | – | 154 | 28 | 55 | Cn1ccc2cc(-c3ccn4c(CC(F)(F)F)cnc4c3C#N)ccc21 | –
6 | – | 105 | – | – | N#Cc1c(-c2ccc3c(c2)OCCNC3)ccn2c(CC(F)(F)F)cnc12 | –
7 | 6.72 | 230 | 24 | 40 | N#Cc1c(-c2ccc3c(ccn3CC3CC3)c2)ccn2c(CC(F)(F)F)cnc12 | –
